The values that follow come from ChEMBL document CHEMBL4152387, “Discovery of a Potent Grp94 Selective Inhibitor with Anti-Inflammatory Efficacy in a Mouse Model of Ulcerative Colitis” (J Med Chem, 2018).

Each structure is given as a SMILES string. Some results are limits rather than exact numbers.

For series [1], the target named is Endoplasmin (Canis lupus familiaris, UniProt P41148). The experiment in a line: Inhibition of FITC-geldanamycin binding to canine GRP94 incubated for 5 hrs by fluorescence polarization assay.
For series [2], the target named is T1, Heat shock protein HSP 90-alpha (Homo sapiens, UniProt P07900). The experiment in a line: Inhibition of FITC-geldanamycin binding to HSP90alpha (unknown origin) incubated for 5 hrs by fluorescence polarization assay.
For the next series, the species on record is Homo sapiens. The experiment in a line: Selectivity ratio of IC50 for inhibition of human recombinant HSP90alpha expressed in Escherichia coli by fluorescence polarization assay to IC50 for inhibition of GRP94 (unknown origin).
Series [3] deals with T1, Heat shock protein HSP 90-alpha. Kind of series: Inhibition of human recombinant HSP90alpha expressed in Escherichia coli by fluorescence polarization assay.
Series [4] addresses Endoplasmin (Homo sapiens, UniProt P14625). The experiment in a line: Binding affinity to GRP94 N-domain (unknown origin).
The species entered for another series is Canis lupus familiaris. Kind of series: Inhibition of FITC-geldanamycin binding to dog GST-tagged GRP94 N41 deletion mutant (69 to 337 residues) expressed in Escherichia coli BL21star (DE3) at 100 uM after 4 hrs by FP assay relative to control.
A short description of series [5]: Inhibition of FITC-geldanamycin binding to dog GST-tagged GRP94 N41 deletion mutant (69 to 337 residues) expressed in Escherichia coli BL21star (DE3) after 4 hrs by GM-FITC-based FP assay. Details: species or system Canis lupus familiaris; call rule not given here.
Series [6] deals with T1, Heat shock protein HSP 90-alpha. Kind of series: Inhibition of FITC-geldanamycin binding to human His-tagged HSP90alpha N-terminal domain (1 to 236 residues) expressed in Escherichia coli BL21star (DE3) at 100 uM after 4 hrs by FP assay relative to control. In outline:
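Hsp90αN (15 nM final) with GM-FITC (6 nM final) and compound in HEPES/KCl/MgCl2 buffer pH 7.4 with NP40, DTT, BGG; 4 h at 4 °C in dark; FP at ex 485/em 535 nm; inhibition computed against GM-FITC-only and protein-plus-probe controls; n = 3.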

Series [7] has the same target. Kind of series: Inhibition of HSP90alpha in human PANC1 cells assessed as up-regulation of Hsp70 at 1 uM after 36 hrs by Western blot analysis. It is filed as cell-based. In outline:
(§1)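 Panc-1 cells treated 36 h; total protein lysate with protease/phosphatase inhibitors; equal protein by BCA on SDS-PAGE, PVDF, Western blot for Hsp70 and Akt, β-actin loading control; AT13387 reference.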

Series [8] has the same target. Kind of series: Inhibition of HSP90alpha in human PANC1 cells assessed as akt degradation at 1 uM after 36 hrs by Western blot analysis. It is filed as cell-based. A digest of the protocol:
as §1

Another series addresses Heat shock protein HSP90 (Homo sapiens, UniProt P07900+P08238). The experiment in a line: Inhibition of FITC-geldanamycin binding to human His-tagged HSP90alpha N-terminal domain (1 to 236 residues) expressed in Escherichia coli BL21star (DE3) after 4 hrs by FP assay relative to control.

Sequence of Endoplasmin (Canis lupus familiaris, UniProt P41148) (P41148 whole entry): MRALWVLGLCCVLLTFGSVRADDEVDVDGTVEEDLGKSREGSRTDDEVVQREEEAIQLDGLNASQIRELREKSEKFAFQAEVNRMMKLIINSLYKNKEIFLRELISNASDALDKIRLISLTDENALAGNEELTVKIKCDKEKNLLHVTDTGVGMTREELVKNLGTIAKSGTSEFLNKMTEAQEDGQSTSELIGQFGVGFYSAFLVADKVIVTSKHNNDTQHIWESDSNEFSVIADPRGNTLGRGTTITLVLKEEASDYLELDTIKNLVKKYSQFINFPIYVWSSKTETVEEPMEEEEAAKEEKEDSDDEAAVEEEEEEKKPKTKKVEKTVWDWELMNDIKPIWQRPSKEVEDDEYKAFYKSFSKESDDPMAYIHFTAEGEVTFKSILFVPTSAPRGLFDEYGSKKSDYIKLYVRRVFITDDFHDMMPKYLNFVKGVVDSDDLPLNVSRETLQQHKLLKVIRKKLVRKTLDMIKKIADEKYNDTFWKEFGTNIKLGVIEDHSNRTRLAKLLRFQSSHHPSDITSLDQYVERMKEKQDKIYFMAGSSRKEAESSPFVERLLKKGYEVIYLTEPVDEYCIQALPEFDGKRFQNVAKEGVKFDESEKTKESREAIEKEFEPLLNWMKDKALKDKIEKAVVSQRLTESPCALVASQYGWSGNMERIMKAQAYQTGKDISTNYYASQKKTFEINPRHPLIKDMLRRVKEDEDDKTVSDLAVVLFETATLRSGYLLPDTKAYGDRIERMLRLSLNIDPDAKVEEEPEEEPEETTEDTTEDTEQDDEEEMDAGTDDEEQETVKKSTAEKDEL
Sequence of Endoplasmin (Homo sapiens, UniProt P14625) (P14625 whole entry, the tested form may be a part): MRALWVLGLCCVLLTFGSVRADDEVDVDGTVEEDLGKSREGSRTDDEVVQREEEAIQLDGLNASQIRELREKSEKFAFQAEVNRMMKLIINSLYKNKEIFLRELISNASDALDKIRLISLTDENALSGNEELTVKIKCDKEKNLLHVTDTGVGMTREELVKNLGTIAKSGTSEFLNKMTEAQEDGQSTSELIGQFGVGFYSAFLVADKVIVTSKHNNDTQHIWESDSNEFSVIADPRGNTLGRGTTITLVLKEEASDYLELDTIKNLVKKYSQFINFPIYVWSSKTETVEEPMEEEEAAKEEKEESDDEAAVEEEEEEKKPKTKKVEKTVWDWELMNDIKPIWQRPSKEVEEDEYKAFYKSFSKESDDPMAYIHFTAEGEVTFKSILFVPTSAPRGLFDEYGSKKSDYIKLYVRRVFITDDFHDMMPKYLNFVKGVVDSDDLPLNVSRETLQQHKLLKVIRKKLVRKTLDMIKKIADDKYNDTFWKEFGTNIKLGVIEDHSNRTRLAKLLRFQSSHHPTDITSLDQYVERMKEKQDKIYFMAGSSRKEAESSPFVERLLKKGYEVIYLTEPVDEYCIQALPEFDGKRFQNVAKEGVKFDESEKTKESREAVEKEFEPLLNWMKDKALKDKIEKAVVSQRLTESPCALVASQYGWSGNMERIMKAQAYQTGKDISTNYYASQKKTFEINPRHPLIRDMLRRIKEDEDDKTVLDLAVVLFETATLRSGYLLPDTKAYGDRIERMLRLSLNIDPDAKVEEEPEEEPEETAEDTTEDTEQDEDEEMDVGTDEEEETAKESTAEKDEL

For `COC(=O)c1c(O)cc(O)c(Cl)c1CCC(=O)NC1=CC(=O)C(OC)=CC1=O`, the Kd on Endoplasmin [1] was found to be 520 nM; in series [2], 870 nM.

`C#CCCCn1cnc(N)c2nc(Sc3ccc(C)cc3C)nc1-2`: the Ratio IC50 in the series listed under Homo sapiens is more than 21. Further, the IC50 in series [3] is more than 250000 nM; on Endoplasmin [4], 11800 nM.

As to `CC(C)CNc1ccc(-c2ccc(C(C)C)cc2)cc1C(N)=O`, the inhibition in the series filed under Canis lupus familiaris came to 96%. The molecule further displayed an IC50 in series [5] of 2320 nM. The “inhibition (INH)” value in [6] is on record as “Not Active”.

In turn, `NC(=O)c1cc(-c2ccc(Cl)cc2)ccc1N[C@H]1CC[C@H](O)CC1` came in with an inhibition in the series filed under Canis lupus familiaris of 100%. This molecule came in with an IC50 in [5] of 170 nM. Further, the “inhibition (INH)” value in series [6] is recorded as “Not Active”.

Consider `CC(C)c1ccc(-c2ccc(NC3CCCCC3)c(C(N)=O)c2)cc1`, for which, in the series filed under Canis lupus familiaris, the inhibition came out at 97%. For the same molecule, the IC50 in [5] came out at 370 nM. In series [6], the “inhibition (INH)” value is given as “Not Active”.

Consider `CC(C)c1cc(C(=O)N2Cc3ccc(CN4CCN(C)CC4)cc3C2)c(O)cc1O` [ONALESPIB], for which, in the series filed under Canis lupus familiaris, the inhibition worked out at 100%. In addition, the results for the IC50 (in [5]; on Heat shock protein HSP90) were 20 nM and 22 nM, respectively. Moreover, the “inhibition (INH)” value in [7] and in series [8] was “Active” throughout.

Turning to `CCc1ccccc1-c1ccc(N[C@H]2CC[C@H](O)CC2)c(C(N)=O)c1`, the inhibition in the series listed under Canis lupus familiaris came out at 92%. Also, the IC50 in [5] turned out to be 2060 nM. In series [6], the “inhibition (INH)” value is recorded as “Not Active”.

`CC(C)(C)c1ccc(-c2ccc(N[C@H]3CC[C@H](O)CC3)c(C(N)=O)c2)cc1`: the inhibition in the series listed under Canis lupus familiaris was found to be 100%. Further, in series [5], the 50% inhibitory concentration (IC50) is 790 nM. Moreover, in series [6], the “inhibition (INH)” value was “Not Active”.

`Cc1cccc(-c2ccc(N[C@H]3CC[C@H](O)CC3)c(C(N)=O)c2)c1C` showed an inhibition in the series filed under Canis lupus familiaris of 81%. In addition, in series [5], the IC50 amounted to 460 nM. Moreover, the “inhibition (INH)” value in [6] is on record as “Not Active”.

For `NC(=O)c1cc(-c2ccc3ccccc3c2)ccc1N[C@H]1CC[C@H](O)CC1`, the inhibition in the series listed under Canis lupus familiaris was determined as 75%. Moreover, the IC50 in series [5] came to 12600 nM. Besides, the “inhibition (INH)” value in series [6] is recorded as “Not Active”.

For `Cc1cc(C)cc(-c2ccc(N[C@H]3CC[C@H](O)CC3)c(C(N)=O)c2)c1`, the inhibition in the series filed under Canis lupus familiaris amounted to 72%. In series [5], this molecule had an IC50 of 19700 nM. Further, in [6], the “inhibition (INH)” value is recorded as “Not Active”.

Turning to `CC(C)c1ccc(-c2ccc(NC3CCOCC3)c(C(N)=O)c2)cc1`, in the series listed under Canis lupus familiaris, the inhibition was 100%. The molecule also showed an IC50 in series [5] of 73 nM. Besides, in series [6], the “inhibition (INH)” value was “Not Active”.
